Laboratory results as given in ChEMBL document CHEMBL4402517, “Rational modification of Mannich base-type derivatives as novel antichagasic compounds: Synthesis, in vitro and in vivo evaluation” (Bioorg Med Chem, 2019).
Calls of active or inactive are those of the source. No cut-off for these calls is given here.

Experiments:
Trypanosoma cruzi [1] = assay: Antitrypanosomal activity against Trypanosoma cruzi MHOM/Pe/2011/Arequipa;DTU 5 bloodstream trypomastigote infected in BALB/c mouse assessed as parasitemia reactivation in acute phase at 20 mg/kg/day, po administered for 5 consecutive days starting from day 8 post infection followed by cyclophosphamide induced immunosuppression on day 80 post infection by Neubauer chamber relative to control; format: functional
Method in brief: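 Female BALB/c mice (three per group) were infected i.p. with 5 × 10^5 Arequipa bloodstream trypomastigotes and treated orally at 20 mg/kg/day for 5 days (vehicle 5% DMSO/0.5% HPMC). Once parasitemia was undetectable (day 80 pi), cyclophosphamide 200 mg/kg was given i.p. Bloodstream parasites were then counted to give % reactivation versus untreated controls.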

[2] = (§1) Toxicity in BALB/c mouse infected with Trypanosoma cruzi MHOM/Pe/2011/Arequipa;DTU 5 bloodstream trypomastigote assessed as increase in serum alanine aminotransferase level in chronic phase at 20 mg/kg/day, po administered for 5 consecutive days starting from day 70 post infection and measured at day 76 post infection relative to control; format: organism-based; details: in vivo
Method in brief: (§2)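 Female BALB/c mice (10–12 weeks, 14–20 g; groups of three) were infected i.p. with 5 × 10^5 Arequipa bloodstream trypomastigotes. Dosing was oral at 20 mg/kg/day for 5 days, from day 8 pi (acute) or day 70 pi (chronic), as a 2 mg/ml suspension in 5% DMSO/0.5% HPMC; controls received vehicle. Cyclophosphamide 200 mg/kg i.p. was given at day 80 pi. Serum was collected 2 days post-treatment and at necropsy by cardiac puncture and compared with infected untreated controls.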

Trypanosoma cruzi [3] = assay: (§3) Antitrypanosomal activity against Trypanosoma cruzi MHOM/Pe/2011/Arequipa;DTU 5 bloodstream trypomastigotes infected in BALB/c mouse assessed as parasite-free stomach in acute phase at 20 mg/kg/day, po administered for 5 consecutive days starting from day 8 post infection followed by cyclophosphamide induced immunosuppression on day 80 post infection measured after day 100 post infection by PCR method relative to control; format: functional
Method in brief: (§4)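 Female BALB/c mice (10–12 weeks, three per group) were infected i.p. with 5 × 10^5 Arequipa bloodstream trypomastigotes. Dosing was oral, 20 mg/kg/day for 5 days, as a suspension in 5% DMSO/0.5% HPMC. Cyclophosphamide 200 mg/kg i.p. was given at day 80 pi. At necropsy (day 100) tissues were tested by PCR on the splice leader region (primers TC/TC1, 300 bp). Scored as x/3 mice positive.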

[4] = Selectivity index, ratio of IC50 for African green monkey Vero cells to IC50 for Trypanosoma cruzi IRHOD/CO/2008/SN3;DTU 1; format: toxicity; details: read-out: Selectivity Index
Method in brief: (§5)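 SI = Vero IC50 / epimastigote IC50. Vero cells were grown in RPMI-1640 with 10% FBS, seeded at 0.8 × 10^4 cells/well, exposed to 10.0–200.0 µM for 72 h, then given MTT for 4 h. Epimastigotes were grown in MTL with 10% FBS at 28 °C, 5 × 10^5/mL, exposed to 6.3–50 µM for 48 h, then resazurin for 24 h (570/600 nm). IC50s came from nonlinear regression.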

[5] = as §1, with “decrease” for “increase”, “lactate dehydrogenase” for “alanine aminotransferase”; format: organism-based; parameters: scale not given: the % may be the effect or the level left; details: in vivo; method in brief: as §2
Trypanosoma cruzi [6] = assay: (§6) Antitrypanosomal activity against Trypanosoma cruzi MHOM/Pe/2011/Arequipa;DTU 5 bloodstream trypomastigotes infected in BALB/c mouse assessed as reduction in serum Ig-G level in acute phase at 20 mg/kg/day, po administered for 5 consecutive days starting from day 8 post infection and measured at day 14 post infection by ELISA; format: functional, organism-based
Method in brief: (§7)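 Sera came from infected BALB/c mice (three per group) dosed orally at 20 mg/kg/day for 5 days. Sampling points: 2 days after treatment, the day before immunosuppression (acute only) and necropsy day. Anti-T. cruzi IgG was measured by indirect ELISA using parasite Fe-SOD as antigen, read as OD at 492 nm.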

Trypanosoma cruzi [7] = assay: Antitrypanosomal activity against Trypanosoma cruzi TINF/CH/1956/Tulahuen;DTU 6 epimastigotes measured after 72 hrs by Neubauer hemocytometer; format: functional, organism-based; details: TINF/CH/1956/Tulahuen;DTU 6, 72 h
Trypanosoma cruzi [8] = assay: Antitrypanosomal activity against bloodstream trypomastigote stage of Trypanosoma cruzi MHOM/Pe/2011/Arequipa; DTU 5 isolated from parasite infected BALB/c Albino mouse cardiac cells after 24 hrs by Neubauer chamber based cell counting method; format: functional, organism-based; details: DTU 5, 24 h
Method in brief: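 Bloodstream trypomastigotes were taken by cardiac puncture from infected BALB/c mice and diluted in RPMI + 10% heat-inactivated FBS. At 2 × 10^6/mL they were exposed to 3.1–50.0 µM (lower where needed) for 24 h at 37 °C, 5% CO2, and counted in a Neubauer chamber. Triplicates, at least three experiments; IC50 by nonlinear regression.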

Trypanosoma cruzi [9] = assay: Trypanocidal activity against Trypanosoma cruzi TINF/CH/1956/Tulahuen;DTU 6 trypomastigote forms infected in BALB/c albino mouse measured after 24 hrs by Neubauer chamber method; details: TINF/CH/1956/Tulahuen;DTU 6, 24 h
Trypanosoma cruzi [10] = assay: Antitrypanosomal activity against Trypanosoma cruzi MHOM/Pe/2011/Arequipa;DTU 5 epimastigote assessed as depolarization of mitochondrial membrane at IC50 measured after 72 hrs by rhodamine 123 and acridine orange staining based flow cytometry relative to control; format: functional
Method in brief: (§8)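 They were stained with rhodamine 123 or acridine orange and analysed by flow cytometry. Index of variation = (TM−CM)/CM, from median fluorescence of treated (TM) and untreated (CM) parasites.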

Trypanosoma cruzi [11] = assay: Antitrypanosomal activity against Trypanosoma cruzi MHOM/Pe/2011/Arequipa;DTU 5 epimastigote assessed as change in RNA level at IC50 measured after 72 hrs by acridine orange staining based flow cytometry relative to control; format: functional; method in brief: as §8
Trypanosoma cruzi [12] = assay: as §6, with “79” for “14”; format: functional, organism-based; method in brief: as §7
Trypanosoma cruzi [13] = assay: Antitrypanosomal activity against Trypanosoma cruzi MHOM/Pe/2011/Arequipa;DTU 5 epimastigotes measured after 72 hrs by Neubauer hemocytometer; format: functional, organism-based; details: MHOM/Pe/2011/Arequipa;DTU 5, 72 h
Trypanosoma cruzi [14] = assay: as §3, with “trypomastigote” for “trypomastigotes”, “oesophagus” for “stomach”; format: functional; method in brief: as §4
Trypanosoma cruzi [15] = assay: as §3, with “trypomastigote” for “trypomastigotes”, “brain” for “stomach”; format: functional; method in brief: as §4
Trypanosoma cruzi [16] = assay: as §3, with “trypomastigote” for “trypomastigotes”, “spleen” for “stomach”; format: functional; method in brief: as §4
[17] = Selectivity index, ratio of IC50 for African green monkey Vero cells to IC50 for Trypanosoma cruzi TINF/CH/1956/Tulahuen;DTU 6; format: toxicity; details: read-out: Selectivity Index; method in brief: as §5
Trypanosoma cruzi [18] = assay: as §6, with “chronic” for “acute”, “70” for “8”, “infection” for “infection and”, “76” for “14”; format: functional, organism-based; method in brief: as §7
Vero = assay: Cytotoxicity against African green monkey Vero cells measured after 72 hrs by MTT assay; format: cell-based; details: Chlorocebus sabaeus
Method in brief: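 Log-phase Vero cells (0.8 × 10^4/well) in RPMI-1640 + 10% heat-inactivated FBS at 37 °C, 5% CO2 were exposed 72 h to serial dilutions (10.0–200.0 µM; stocks in DMSO). MTT was then added for 4 h and absorbance read. Quadruplicates, three experiments; IC50 by nonlinear regression.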

Row | SMILES | Activity (Trypanosoma cruzi [1]) [%] | Activity [2] | Activity (Trypanosoma cruzi [3]) [%] | selectivity ratio [4] | Activity [5] | Activity (Trypanosoma cruzi [6]) | IC50 (Trypanosoma cruzi [7]) [µM] | IC50 (Trypanosoma cruzi [8]) [µM] | IC50 (Trypanosoma cruzi [9]) [µM] | Activity (Trypanosoma cruzi [10]) [%] | Activity (Trypanosoma cruzi [11]) [%] | Activity (Trypanosoma cruzi [12]) | IC50 (Trypanosoma cruzi [13]) [µM] | Activity (Trypanosoma cruzi [14]) [%] | Activity (Trypanosoma cruzi [15]) [%] | Activity (Trypanosoma cruzi [16]) [%] | selectivity ratio [17] | Activity (Trypanosoma cruzi [18]) | IC50 (Vero) [µM]
1 | O=C(CCN1CCN(c2ccc(C(F)(F)F)cc2)CC1)c1ccc(O)cc1 | 85 | > 40% | 13 | 8.5 | <= 20% | Active | 14.8 | 0.9 | 2.3 | 54.4 | -4.2 | Active | 22.7 | 13 | 13 | 13 | 7.2 | Active | 107
2 | O=C(CCN1CCN(c2ccc(Cl)cc2)CC1)c1ccc(O)cc1 | 25 | <= 10% | 50 | 8.6 | <= 10% | Active | 10.6 | 0.7 | 2.1 | 67.6 | -5.1 | Active | 18.6 | 50 | 50 | 50 | 9.8 | Active | 104
3 | O=C(Cn1ccnc1[N+](=O)[O-])NCc1ccccc1 [BENZNIDAZOLE] | 65 | > 40% | 25 | > 13.1 | <= 10% | Active | 25.3 | 6.2 | 6.7 | 15.2 | -4.7 | Active | 26.2 | 25 | 25 | 25 | > 7.9 | Active | > 200
